# Measurements from ChEMBL document CHEMBL1687827, “Profiling the Aspergillus fumigatus proteome in response to caspofungin” (2011).
# Active and inactive are the calls of the source. No cut-off for these calls is given here.
# Columns and labels:
# Aspergillus fumigatus [1] = test: Induction of change in ribosomal protein L35, putative protein level in iTRAQ114 labelled secreted fraction of drug-susceptible Aspergillus fumigatus KU80 delta-akuB at 0.12 ug/ml after 24 hrs in YPD medium by MS (MS/MS) analysis relative to control; format: functional
# How it was run: (§1)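 Conidia (1 × 10⁵/ml) grown in YPD, 37°C, 225 rpm, ± 0.12 μg/ml caspofungin; filtrate taken as secreted fraction, French-press lysate 5,000 × g pellet as cell wall/plasma membrane. Trypsin digests 8-plex iTRAQ-labelled (drug-free channels as references), pooled, 2D-chromatography, MS/MS. Median-normalized; protein ratio = median of unique-peptide ratios, log2 normalized.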
# Aspergillus fumigatus [2] = test: Antifungal activity against drug-susceptible Aspergillus fumigatus KU80 delta-akuB assessed as change in hyphal morphology by RPMI medium; format: functional; conditions: read-out: MEC
# How it was run: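 CLSI M38-A2 broth microdilution, run in triplicate in RPMI or YPD medium as the line specifies. Caspofungin was dissolved in sterile water. The minimum effective concentration (MEC) was the lowest concentration giving a significant change in hyphal morphology visible to the eye.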
# Aspergillus fumigatus [3] = test: Induction of change in hypothetical gene locus AFUA_6G06840 expression in drug-susceptible Aspergillus fumigatus KU80 delta-akuB at 0.12 ug/ml after 48 hrs in YPD medium by microarray analysis relative to control; format: functional
# How it was run: (§2)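 Mycelia grown from 1 × 10⁵ conidia/ml in YPD at 37°C, 225 rpm, with or without 0.12 μg/ml caspofungin. Total RNA extracted, DNase-treated; 2 μg labelled per TIGR SOP M007 for whole-genome array hybridization. Three independent experiments with dye flip (6 replicates); >2-fold change deemed significant.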
# Aspergillus fumigatus [4] = test: Induction of change in thioredoxin TrxA protein level in iTRAQ-118 labelled cell wall fraction of drug-resistant Aspergillus fumigatus EMFR-S678P at 0.12 ug/ml after 24 hrs in YPD medium by MS (MS/MS) analysis relative to control; format: functional, organism-based
# How it was run: (§3)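 Conidia at 1 × 10⁵/ml were grown at 37°C, shaking at 225 rpm, in YPD with or without 0.12 μg/ml caspofungin for 24 or 48 h. The culture filtrate was kept as the secreted fraction. Mycelia were lysed by French press in HEPES/glycerol/EDTA/PMSF/DTT buffer, and the 5,000 × g pellet was washed to give CW/PM. Proteins were reduced, alkylated and trypsin-digested at 37°C overnight, then iTRAQ-labelled and run by 2D LC-MS/MS. Ratios are the median of unique-peptide ratios, median-normalized, versus the no-drug control.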
# Aspergillus fumigatus [5] = test: Induction of change in molecular chaperone and allergen Mod-E/Hsp90/Hsp1 protein level in iTRAQ-116 labelled secreted fraction of drug-resistant Aspergillus fumigatus EMFR-S678P at 0.12 ug/ml after 48 hrs in YPD medium by MS (MS/MS) analysis relative to control; format: functional; how it was run: as §3
# Aspergillus fumigatus [6] = test: Induction of change in Class III chitinase ChiA1 protein level in iTRAQ114 labelled cell wall fraction of drug-susceptible Aspergillus fumigatus KU80 delta-akuB at 0.12 ug/ml after 24 hrs in YPD medium by MS (MS/MS) analysis relative to control; format: functional; how it was run: as §3
# Aspergillus fumigatus [7] = test: Induction of change in ubiquinol-cytochrome C reductase complex core protein 2, putative protein level in iTRAQ-118 labelled cell wall fraction of drug-susceptible Aspergillus fumigatus KU80 delta-akuB at 0.12 ug/ml after 24 hrs in YPD medium by MS (MS/MS) analysis relative to control; format: functional; how it was run: as §1
# Aspergillus fumigatus [8] = test: Induction of change in eukaryotic translation elongation factor 1 subunit Eef1-beta, putative protein level in iTRAQ-116 labelled secreted fraction of drug-resistant Aspergillus fumigatus EMFR-S678P at 0.12 ug/ml after 48 hrs in YPD medium by MS (MS/MS) analysis relative to control; format: functional; how it was run: as §3
# Aspergillus fumigatus [9] = test: Induction of change in ribosomal protein L26 gene expression in drug-susceptible Aspergillus fumigatus KU80 delta-akuB at 0.12 ug/ml after 24 hrs in YPD medium by microarray analysis relative to control; format: functional; how it was run: as §2
# Aspergillus fumigatus [10] = test: Induction of change in stearic acid desaturase (SdeA), putative gene expression in drug-susceptible Aspergillus fumigatus KU80 delta-akuB at 0.12 ug/ml after 24 hrs in YPD medium by microarray analysis relative to control; format: functional; how it was run: as §2
# Aspergillus fumigatus [11] = test: Induction of change in 60S ribosomal protein L27e protein level in iTRAQ-118 labelled cell wall fraction of drug-resistant Aspergillus fumigatus EMFR-S678P at 0.12 ug/ml after 24 hrs in YPD medium by MS (MS/MS) analysis relative to control; format: functional; how it was run: as §3
# Aspergillus fumigatus [12] = test: Induction of change in ribosomal protein S9 protein level in iTRAQ114 labelled secreted fraction of drug-susceptible Aspergillus fumigatus KU80 delta-akuB at 0.12 ug/ml after 24 hrs in YPD medium by MS (MS/MS) analysis relative to control; format: functional; how it was run: as §1
# Aspergillus fumigatus [13] = test: Induction of change in aldehyde dehydrogenase, putative protein level in iTRAQ114 labelled secreted fraction of drug-resistant Aspergillus fumigatus EMFR-S678P at 0.12 ug/ml after 24 hrs in YPD medium by MS (MS/MS) analysis relative to control; format: functional; how it was run: as §3
# Aspergillus fumigatus [14] = test: Induction of change in 60S ribosomal protein L12, putative gene expression in drug-susceptible Aspergillus fumigatus KU80 delta-akuB at 0.12 ug/ml after 24 hrs in YPD medium by microarray analysis relative to control; format: functional
# How it was run: (§4)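 Mycelia grown in YPD ± 0.12 μg/ml caspofungin (1 × 10⁵ conidia/ml, 37°C, shaking) and harvested at 24 or 48 h. Total RNA extracted, DNase-treated and quality-checked; 2 μg labelled per TIGR SOP M007 and hybridized to whole-genome arrays. Three independent experiments with dye flip (6 replicates); drug vs untreated fold change.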
# Aspergillus fumigatus [15] = test: Induction of change in 60s ribosomal protein yl6 protein level in iTRAQ114 labelled secreted fraction of drug-susceptible Aspergillus fumigatus KU80 delta-akuB at 0.12 ug/ml after 24 hrs in YPD medium by MS (MS/MS) analysis relative to control; format: functional
# How it was run: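 Conidia at 1 × 10⁵/ml grown shaking at 37°C in YPD with or without 0.12 μg/ml caspofungin; mycelia filtered at 24 or 48 h. Secreted fraction taken from the filtrate; cell wall/plasma membrane pellet recovered after French-press lysis and a 5,000 × g spin. Proteins trypsin-digested and iTRAQ-labelled, drug vs no-drug channels at each time, then 2D LC-MS/MS. Protein ratio is the median of ratios from uniquely assigned peptides after median normalization.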
# Aspergillus fumigatus [16] = test: Induction of change in 60s ribosomal protein yl17-b gene expression in drug-susceptible Aspergillus fumigatus KU80 delta-akuB at 0.12 ug/ml after 24 hrs in YPD medium by microarray analysis relative to control; format: functional; how it was run: as §4
# Aspergillus fumigatus [17] = test: Induction of change in C2H2 transcription factor (Rpn4), putative gene expression in drug-susceptible Aspergillus fumigatus KU80 delta-akuB at 0.12 ug/ml after 48 hrs in YPD medium by microarray analysis relative to control; format: functional; how it was run: as §4
# Aspergillus fumigatus [18] = test: Induction of change in mitochondrial hypoxia responsive domain protein level in iTRAQ121 labelled cell wall fraction of drug-susceptible Aspergillus fumigatus KU80 delta-akuB at 0.12 ug/ml after 48 hrs in YPD medium by MS (MS/MS) analysis relative to control; format: functional; how it was run: as §1
smiles,measurement,setting,value
CC[C@H](C)C[C@H](C)CCCCCCCCC(=O)N[C@H]1C[C@@H](O)[C@@H](NCCN)NC(=O)[C@@H]2[C@@H](O)CCN2C(=O)[C@H]([C@H](O)CCN)NC(=O)[C@H]([C@H](O)[C@@H](O)c2ccc(O)cc2)NC(=O)[C@@H]2C[C@@H](O)CN2C(=O)[C@H]([C@@H](C)O)NC1=O [CASPOFUNGIN],fold change (FC),Aspergillus fumigatus [1],1.4
same,minimal effective concentration,Aspergillus fumigatus [2],0.25 µg/mL
same,fold change (FC),Aspergillus fumigatus [3],-2.1
same,Activity,Aspergillus fumigatus [4],inactive
same,fold change (FC),Aspergillus fumigatus [5],-1.07
same,fold change (FC),Aspergillus fumigatus [6],-12.1
same,fold change (FC),Aspergillus fumigatus [7],-2
same,fold change (FC),Aspergillus fumigatus [8],-1.74
same,fold change (FC),Aspergillus fumigatus [9],5.3
same,fold change (FC),Aspergillus fumigatus [10],-4.6
same,fold change (FC),Aspergillus fumigatus [11],-1.15
same,fold change (FC),Aspergillus fumigatus [12],1.1
same,fold change (FC),Aspergillus fumigatus [13],1.62
same,fold change (FC),Aspergillus fumigatus [14],7.2
same,fold change (FC),Aspergillus fumigatus [15],1.1
same,fold change (FC),Aspergillus fumigatus [16],3.5
same,fold change (FC),Aspergillus fumigatus [17],-2.4
same,fold change (FC),Aspergillus fumigatus [18],-2.1
